NadD inh = NadD (S. aureus) enzyme inhibition. inhibition, % at 20 µM. 0.78% of 360,000 active. AID 602399. purified NadD enzyme, colorimetric absorbance read-out; in the data active = inhibition above about 26%
ARFGAP1 inh = inhibits rat ARF GTPase activating protein 1. Q62848. Arfgap1-stimulated ARF1 GTP hydrolysis, GDP FP detection. inhibition, % at 16.5 µM. 0.26% of 360,000 active. AID 651572;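 active = inhibition above a per-plate limit, mean inhibition of low control wells plus 3 SD, cut at about 25% in these data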;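 also: 0% = DMSO wells with enzyme and 100% = wells lacking Arfgap1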
Target sequence (Q62848 1-136 limits assumed): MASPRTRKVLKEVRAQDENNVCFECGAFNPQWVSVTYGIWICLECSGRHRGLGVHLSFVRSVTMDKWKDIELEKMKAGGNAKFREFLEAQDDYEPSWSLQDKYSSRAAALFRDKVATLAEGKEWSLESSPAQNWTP
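System: truncated rat Arfgap1 GAP domain / Medium: HEPES-based buffer, pH 7.5 / Also added: N-terminally truncated human ARF1-GTP substrate / Incubation: enzyme reaction 120 min at 25 °C after 20 min preincubation / Measured by: FP of antibody-bound GDP Alexa 633 tracer, ex 620/em 688 nm / Replicates: singlicate, each compound tested once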
rCAG RNA binder = r(CAG) repeat RNA binding | TO-PRO-1 dye displacement fluorescence | inhibition, % at 3 µM | 1.3% of 370,000 active | AID 651821;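 active = inhibition above the plate cutoff, the mean of all test compounds on that plate plus 3 SD, cut at about 35% in these data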;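 also: 0% = DMSO alone and 100% = 100 µM mitoxantrone as full dye displacement; higher means more dye released from RNA so lower well fluorescence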
ASAP1 GAP inh = blocks human ASAP1-stimulated Arf1 GTP hydrolysis; AID 624377; GDP FP detection; 0.19% of 360,000 active; inhibition, % at 16.5 µM; Q9ULH1; in the data active = inhibition above about 25%;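 also: 0% = vehicle with enzyme and substrate and 100% = no enzyme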
Target sequence (Q9ULH1 325-724 limits assumed): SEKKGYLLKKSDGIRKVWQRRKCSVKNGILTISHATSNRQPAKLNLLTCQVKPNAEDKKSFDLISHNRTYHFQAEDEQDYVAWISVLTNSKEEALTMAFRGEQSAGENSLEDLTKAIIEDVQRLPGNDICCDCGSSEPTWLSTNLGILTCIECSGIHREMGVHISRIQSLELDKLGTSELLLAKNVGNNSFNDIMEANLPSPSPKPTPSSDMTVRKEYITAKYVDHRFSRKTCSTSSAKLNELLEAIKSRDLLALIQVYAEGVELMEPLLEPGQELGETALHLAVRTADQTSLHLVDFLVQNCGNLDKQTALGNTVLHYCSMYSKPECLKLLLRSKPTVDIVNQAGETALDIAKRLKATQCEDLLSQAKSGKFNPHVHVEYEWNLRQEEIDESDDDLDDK
NadD inh conf = NadD (S. aureus) inhibition, single concentration confirmation. shares compounds with NadD inh. purified S. aureus NadD, colorimetric enzyme assay. inhibition, % at 20 µM. 13% of 2,000 active. AID 624309; in the data active = inhibition mostly above about 42%, no sharp cut-off; inactive = mostly below about 42%
An asterisk follows results filed as active; . = no result shown. Most compounds without a hit are left out; they make up all but 2.2% or so of the library.

SMILES	NadD inh	ARFGAP1 inh	rCAG RNA binder	ASAP1 GAP inh	NadD inh conf
Cn1cc(C=O)c2ccccc21	-8	10	1	3	.
O=C(CCN1C(=O)/C(=C/C=C/c2ccccc2)SC1=S)Nc1cccnc1	18	19	21	19	.
C=CCNC(=O)c1cc2cc(Cl)ccc2nc1N	4	5	3	10	.
Cc1cc(-c2cc(NC(=O)Cc3c(C)[nH]c4ccccc34)ccc2Nc2cccnc2)ccc1F	.	17	15	19	.
O=C(NCCc1ccc(F)cc1)c1cccc2c1C(=O)c1ccc(N3CCC(Cc4ccccc4)CC3)cc1S2(=O)=O	28*	.	.	.	5
O=C(Cn1nnc(-c2ccccc2F)n1)Nc1ccc(F)cc1F	.	.	-1	.	.
CC[C@H]1OC(=O)[C@H](C)[C@@H](O[C@H]2C[C@@](C)(OC)[C@@H](O)[C@H](C)O2)C(C)[C@@H](O[C@@H]2O[C@H](C)C[C@H](N(C)C)[C@H]2O)[C@](C)(O)C[C@@H](C)CN(C)[C@H](C)[C@@H](O)[C@]1(C)O (some centres undefined)	.	.	1	.	.
COC(=O)C1CN(Cc2ccc(Cl)cc2)CCS(=O)(=O)N1Cc1cn(Cc2ccc(C)cc2)nn1 (centres undefined)	.	.	2	.	.
COC(=O)C[C@@H]1C[C@@H]2c3cc(NS(=O)(=O)c4ccc(F)cc4)ccc3O[C@@H]2[C@H](CO)O1	-6	1	2	-9	.
CC1(c2nc3ccccc3[nH]2)CCC2=Nc3ccccc3CN21 (centres undefined)	-10	5	2	5	.
Cc1cc(C(=O)N2CCC2(C)C(=O)NCC(C)(C)C)nn1C (centres undefined)	-3	-2	-1	-12	.
COc1cc(/C=C(\C(=O)O)c2ccc(S(=O)(=O)N3CCCC3)s2)cc(OC)c1	-5	16	26	-8	.
CC/C(C)=N/Nc1nc(-c2cc3cccc(OC)c3oc2=O)cs1	51*	0	34	6	30
CCOc1ccc(S(=O)(=O)N2CN(c3cccc(C(C)=O)c3)c3nc4ccccc4nc32)cc1	30*	5	12	-15	8
CC[C@]12c3[nH]c4cc(-c5ccco5)ccc4c3CCN1C(=O)[C@@H](CC(=O)NCC13CC4CC(CC(C4)C1)C3)C[C@@H]2C(=O)N1CCN(C(=O)c2ccco2)CC1	40*	-6	17	0	20
CCOC(=O)CC[C@@H]1CC[C@]2(CCCN(C(=O)c3ccco3)C2)O1	.	.	3	.	.
CCOC(=O)c1ccc2c(c1)nc(SC/C(O)=C(\C#N)c1nc3ccccc3[nH]1)n2CC	33*	5	5	-11	15
CCN1C(=O)/C(=C\c2ccc(-c3cccc(C(=O)OC)c3)o2)SC1=Nc1ccc(C(=O)O)cc1	.	0	0	-1	.
Cc1occc1-c1nnc(SCC(=O)Nc2ccncc2)n1-c1ccccc1	.	.	9	.	.
CC(CCC(=O)NN)C1CCC2C3CCC4CC(O)CCC4(C)C3CCC12C (centres undefined)	38*	11	5	-7	6
O=S1(=O)c2ccc(N3CCC[C@H]3CO)cc2O[C@H]2CCN1C2	.	.	5	.	.
Cc1[nH][nH]c(=O)c1C(c1c(C)[nH][nH]c1=O)c1cn(Cc2cccc3ccccc23)c2ccccc12	46*	15	27	16	67*
O=C(Nc1cc([N+](=O)[O-])ccc1O)c1cccc(C(=O)Nc2cc([N+](=O)[O-])ccc2O)c1	48*	21	10	-10	-3
Cn1cccc1[C@]1(O)C(=O)Nc2ccc(F)cc21	.	.	10	.	.
O=C(Nc1ccccc1C(=O)O)c1ccccc1	-1	5	0	4	.
SMILES	NadD inh	ARFGAP1 inh	rCAG RNA binder	ASAP1 GAP inh	NadD inh conf
CC(C)C[C@@H](CN1CCC[C@@H]1CN1C(=O)C(=O)NC[C@@H]1Cc1ccccc1)N1C[C@H](Cc2ccc(O)cc2)N(CC2CCCCCC2)C(=O)C1=O	24	-20	8	-5	.
Nc1[nH]c(C(=O)c2ccccc2)c(-c2ccc(Cl)cc2)c1C(=O)c1c[nH]c2ccccc12	.	2	11	2	.
C/C=C\C=C\C(=O)Nc1cccc(C2=NOC3(C2)C[C@@H](C(N)=O)N(C(=O)C(c2ccccc2)c2ccccc2)C3)c1 (some centres undefined)	39*	10	16	6	55*
CC1(C)Cc2c(sc3c2c(=N)n(Cc2ccco2)c(=O)n3Cc2ccc(Cl)cc2)CO1	32*	-9	4	4	20
CNC(=O)COc1ncnc2sccc12	5	0	1	-11	.
O=C(Nc1ccc(Cl)cc1)c1nc[nH]c1C(=O)NCCCCNC(=O)c1[nH]cnc1C(=O)Nc1ccc(Cl)cc1	30*	-2	1	-4	6
O=C(Nc1ccc(OC(F)(F)F)cc1)Nc1c(-c2ccccc2)nc2ncccn12	.	.	9	.	.
Cc1cscc1-c1ccc(C(=O)Nc2c(C)cccc2C)o1	31*	2	8	0	38
COc1ccccc1CNC(=O)/C=C/c1ccc(Br)o1	32*	8	9	3	30
O=C(c1cc(COc2ccc3c(c2)CCCC3)on1)N1CCCC1	-5	9	-4	3	.
Cc1ccc(-c2nnc(SCC(=O)N/N=C/c3c(C)nn(-c4ccccc4)c3C)n2-c2ccccc2)cc1	12	-2	3	-1	.
N#CC1=C(N)OC2=C(C(=O)CC(c3ccco3)C2)C1c1ccc(OCc2c(F)cccc2Cl)cc1 (centres undefined)	34*	2	13	-1	20
COc1ccc(C2CC(c3ccccc3)=NN2C(=O)COC(=O)/C=C/c2ccc(O)c(OC)c2)cc1 (centres undefined)	46*	-1	17	5	15
O=S(=O)(Nc1cccc(-c2cn3cccnc3n2)c1)c1ccc(-c2ccccc2)cc1	40*	5	17	-4	41
COc1ccc(OC)c(/C=C2\N=C(c3ccccc3)OC2=O)c1	7	11	0	-3	.
N#Cc1c(-c2ccccc2)c(-c2ccccc2)nn(CC(=O)NNC(=O)Nc2ccc(Cl)c(Cl)c2)c1=O	51*	5	23	6	44
CC(C)(C)c1ccc(CC(=O)N2CCC2(C)C(=O)NS(=O)(=O)c2ccc(C#N)cc2)cc1 (centres undefined)	0	6	26	-10	.
CC(C)Oc1ccc(C(=O)Nc2ccc(N3CCCC3)cc2)cc1	21	.	.	.	.
CCCCNC(=O)CC1Nc2ccccc2NC1=O (centres undefined)	5	-5	3	19	.
COc1ccc(-c2nn(-c3ccccc3)cc2/C=C2/SC(=S)N(CCC(=O)O)C2=O)cc1	25	4	20	-12	.
O=C(Nc1ccc(Cl)cc1)[C@@H]1[C@@H]2C(=O)N(c3ccc(Cl)cc3)C(=O)[C@@H]2[C@H]2C=CC=NN21	37*	9	23	-5	11
COc1ccc2nc(/C(C#N)=C\c3ccc(Oc4ccc([N+](=O)[O-])cn4)cc3)[nH]c2c1	35*	5	9	1	9
O=C(NCc1cccc(F)c1)c1cccc2c1C(=O)c1ccc(N3CCC(Cc4ccccc4)CC3)cc1S2(=O)=O	21	.	.	.	.
O=C(COc1ncnc2sccc12)Nc1ccc(F)cc1F	30*	1	7	5	9

Screening results: PubChem, several laboratories
